Experimental findings from PubChem BioAssay are described below.

Assay [1] concerns the target Oxysterols receptor LXR-beta (Homo sapiens) (UniProt P55055). Briefly: nonspecific reporter activation via LXR – cell-based, luminescence, HEK293, H. contortus campaign, counter-screen for hcDAF-12 agonist project, confirmation (AID 743027;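 active = mean percent activation of the reporter above a cutoff set as the average over tested compounds plus their standard deviation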). The settings on record: HEK293 Gal4-LXR tk-luc reporter, 24 h, at 6.8 µM, stronger effect = higher value, normalized: DMSO 0%, positive control 100%. In a few lines: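 Assay system: HEK293 Gal4-LXR luciferase reporter cells; schedule: one-day compound treatment at 37 °C; signal: One-Glo luciferase luminescence; control set: DMSO and positive control; replicates: triplicate wells per compound; doses: 6.8 µM single dose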
In general terms: The purpose of a counterscreen is to sort out artefacts and off-target activity.

For assay [2], the system named is Nuclear hormone receptor DAF-12 (Haemonchus contortus). Briefly: hcDAF-12 luciferase reporter activation, retest – cell-based, luminescence, HEK293, lit1-tk-luc, triplicate, confirmation (AID 743032;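 active = mean activation across triplicate tests above the threshold derived from the earlier primary screen, cut at about 5.5% in these data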;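 note: 0% = DMSO only wells and 100% = 3 µM Δ7-dafachronic acid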). Particulars: HEK293 hcDAF-12 lit1-tk-luc reporter, at 6.8 µM, stronger effect = higher value, % of Δ7-dafachronic acid response. In general terms: In a reporter assay the amount or activity of a reporter protein is the signal.

For assay [3], the system named is DAF-12 nuclear receptor (Heterodera glycines), GAL4-LBD fusion. Briefly: hgDAF-12 GAL4 fusion reporter activation, retest – cell-based, luminescence, HEK293, GAL4-LBD fusion, confirmation (AID 743050).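 Note: 0% = DMSO low control and 100% = 2 mM sodium butyrate high control.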 The settings on record: HEK293 GAL4-hgDAF12 luciferase reporter, agonist mode; at 6.8 µM; stronger effect = higher value; percent of butyrate response.
Assay [4] has as its target Oxysterols receptor LXR-beta (Homo sapiens) (UniProt P55055). Briefly: nonspecific reporter activation via LXR – cell-based, luminescence, HEK293, H. glycines campaign, counter-screen for hgDAF-12 agonist project, confirmation (AID 743051;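 active = mean activation of the triplicate above a set limit carried over from the primary screen, none filed active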). The settings on record: HEK293 Gal4-LXR luciferase reporter, 24 h; at 6.8 µM; stronger effect = higher value. The method, boiled down:
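Test system – Gal4-LXR luciferase reporter HEK293 cells · Dosing – single nominal test compound dose of 6.8 µM · Times – 24 h compound exposure at 37 °C, 5% CO2 · Detection – luciferase luminescence · Evaluation – % activation versus DMSO and positive controls · Benchmarks – DMSO low control · Repeats – triplicate wells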

Each structure is given as a SMILES string. This is one part of the list. Values without a mark were called inactive. The source made the active and inactive calls.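 Rule for the calls, unless noted: active = mean activation over triplicate wells above the hit cutoff derived from the earlier primary screen (cut at about 11% in these data); inactive = the rest.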

Oxysterols receptor LXR-beta (Homo sapiens), sequence (P55055 whole entry, looked up, the tested form may be a part): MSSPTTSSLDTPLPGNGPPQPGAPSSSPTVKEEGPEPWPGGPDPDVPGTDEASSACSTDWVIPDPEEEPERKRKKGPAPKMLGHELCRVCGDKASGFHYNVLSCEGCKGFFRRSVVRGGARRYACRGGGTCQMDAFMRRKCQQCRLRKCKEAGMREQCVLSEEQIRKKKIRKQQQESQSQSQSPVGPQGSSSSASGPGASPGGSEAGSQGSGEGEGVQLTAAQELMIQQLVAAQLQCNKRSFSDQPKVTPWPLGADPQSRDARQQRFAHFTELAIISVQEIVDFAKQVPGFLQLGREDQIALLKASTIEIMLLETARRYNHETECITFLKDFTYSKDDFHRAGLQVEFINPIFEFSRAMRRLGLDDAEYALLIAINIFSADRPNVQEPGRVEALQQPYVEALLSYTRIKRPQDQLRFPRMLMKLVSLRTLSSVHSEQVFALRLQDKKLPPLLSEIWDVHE

Turning to `CCc1ccc(NC(=O)N2CCc3ccccc3C2)cc1`, the activation in assay [1] is 0.65%; in assay [2] it was 7.24% (active).
Consider `Cn1c(=NC(=O)C2CC2)sc2cc(F)cc(F)c21`, for which the activation in assay [1] was -0.11%; in assay [2], 5.5%; in assay [3] it was 5.29%; in assay [4], 0.25%.
For `O=C(Nc1ccn(Cc2ccccc2)n1)c1cccc(F)c1`, in that order: 1.66%, 7.02% (active), 15.6% (active) and 0.7%.
Take `CC(C)(C)c1ccc(/C=C/C(=O)Nc2ncccn2)cc1`: the activation was 14.8% (active) in assay [3] and 0.79% in assay [4].
Regarding `COc1ccc(C2=NN(C(=O)c3ccccc3C(=O)O)C(c3ccccc3O)C2)cc1` (stereo not given), the activation was 0.16% in assay [1], 2.72% in assay [2], 4.93% in assay [3] and 0.19% in assay [4].
With `O=C(NNC(=O)c1ccc(Cl)cc1Cl)c1cccs1`, the activation is 9.02% in assay [3] and 0.37% in assay [4].
For `Cc1cc(O)c(NC(=O)c2ccc(C)c([N+](=O)[O-])c2)cc1C`, in that order: 10% and 0.55%.
For the compound `NC(=O)c1ccccc1N=Cc1ccc2ccccc2c1`, the activation in assay [1] was 0.6%; in assay [2] it was 5.79% (active); in assay [3] it was 15.7% (active); in assay [4] it was 0.4%.
As to `O=C(Nc1ccccc1)c1ccc2c(c1)OCCCO2`, the figures for the activation in assay [3] and in assay [4] were 19.7% (active) and 1.02%, respectively.
The corresponding values for `Cc1cnc(C(=O)N2CCCC(C(=O)c3ccc(C(F)(F)F)cc3)C2)cn1` (stereo not given) are 4.5% and 0.17%.
The corresponding values for `S=C(c1ccc(-c2ccccc2)o1)N1CCCCC1` are 16.1% (active) and 0.73%.
Take `COC(=O)N/N=C/c1cn(CCCOc2ccc(C)cc2)c2ccccc12`: the activation in assay [3] is 6.55%; in assay [4] it was 0.17%.
For `COc1cccc(/C=C/C(=O)Nc2ccc3c(c2)OCCO3)c1`, in that order: 12.4% (active) and 0.69%.
The corresponding values for `O=C(Nc1ccc(C2CC2(Cl)Cl)cc1)c1cccc([N+](=O)[O-])c1` (stereo not given) are 15.2% (active) and 0.56%.
For the compound `CS(=O)(=O)N1CCc2nc(-c3ccccc3)sc2C1`, the results for the activation in assay [3] and in assay [4] were 10.3% and 0.56%, respectively.
With `COc1ccc(C(=O)O/N=C(\N)c2ccccn2)cc1[N+](=O)[O-]`, the activation in assay [3] is 15% (active); in assay [4], 0.59%.
Turning to `CC1CCCN(c2ccc(C(=O)NCCc3ccccc3)cn2)C1` (stereo not given), the activation in assay [3] was 14.6% (active); in assay [4] it was 0.64%.
For `CSc1ccc(/C=N/NC(=O)c2cccc(Cl)c2)cc1`, in that order: 14.8% (active) and 0.56%.
For `CC(C)(C)c1csc(NC2=NS(=O)(=O)c3ccccc32)n1`, in that order: 15.4% (active) and 0.75%.
In the case of `Cc1cccc(NC(=O)/C=C/c2ccc3c(c2)OCO3)n1`, the figures for the activation in assay [3] and in assay [4] were 18.1% (active) and 0.84%, respectively.
The corresponding values for `CCCNC(=O)c1c(Cl)cnn1-c1ccc(C)cc1` are 9.95% and 0.55%.
For `CC(=O)c1ccccc1NC(=O)COC(=O)C1COc2ccccc2O1` (stereo not given), in that order: -0.02% and 0.04%.
Turning to `Fc1ccccc1-c1cc2cc3c(cc2cn1)OCO3`, the activation was 18.4% (active) in assay [3] and 0.79% in assay [4].
In the case of `Cn1c(-c2ccc(C(=O)c3ccccc3)s2)nc2ccccc21`, the activation in assay [3] is 17.6% (active); in assay [4] it was 0.88%.
`CC(=O)Nc1ccc(-c2nc3ccccc3o2)cc1`: the activation was 17% (active) in assay [3] and 0.95% in assay [4].
The corresponding values for `Oc1cccc2cc(-c3ccncc3)cnc12` are 5.92% and 0.18%.
The corresponding values for `O=C(NC1CCCC1)c1cc(-c2ccccc2)on1` are 37.1% (active) and 0.75%.
The corresponding values for `COc1ccc(/C=C2/CCCc3ccccc3C2=O)cc1` are 18.7% (active) and 0.78%.
As to `Cc1ccccc1Nc1nc(-c2cccnc2)cs1`, the results for the activation in assay [3] and in assay [4] were 16.4% (active) and 0.7%, respectively.
In the case of `O=C(NC(=S)NC1CCCCC1)c1ccc(Cl)cc1`, the figures for the activation in assay [3] and in assay [4] were 11.3% (active) and 0.45%, respectively.
The corresponding values for `Cc1ccc(NC(=O)c2ccco2)cc1` are 11.2% (active) and 0.49%.
Regarding `O=C(c1cnn2ccccc12)N1CCc2ccccc21`, the activation was 13.2% (active) in assay [3] and 0.43% in assay [4].
With `Cc1ccsc1C(=O)N/N=C/c1ccc([N+](=O)[O-])cc1`, the figures for the activation in assay [3] and in assay [4] were 15.8% (active) and 0.59%, respectively.
The corresponding values for `COc1ccc(CNC(=O)COc2ccccc2C(=O)c2cnn(-c3ccccc3)c2)cc1OC` are 10.3% and 0.65%.
On to `CN(C)S(=O)(=O)c1ccc2oc(SCC(=O)Nc3ccccc3F)nc2c1`, for which the activation in assay [3] is 15.5% (active); in assay [4], 0.66%.
The corresponding values for `N#CC1(Nc2ccc(-c3ccc(Cl)cc3)cc2)CCCC1` are 8.29% and 0.34%.
